# Laboratory results published in ChEMBL document CHEMBL4138242, “Synthesis and antibacterial evaluation of novel cationic chalcone derivatives possessing broad spectrum antibacterial activity” (Eur J Med Chem, 2018).
# Active and inactive are the calls of the source. The calls are words filed in the database; no cut-off is given here.
# Tests used:
# [1] = system: Staphylococcus aureus; experiment: Antibacterial activity against Staphylococcus aureus ATCC 29213 after 16 to 20 hrs by broth microdilution method; assay type: functional
# How it was run: (§1)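 Broth microdilution per CLSI. Bacteria grown 4-6 h (about 10⁸ CFU/mL), then diluted to about 10⁶ CFU/mL. Medium: Mueller-Hinton broth, except Luria-Bertani broth for E. coli. Compounds in sterile water, twofold series 256-0.5 µg/mL, mixed 1:1 with inoculum, 37 °C for 16-20 h. MIC is the lowest concentration without visible growth. Duplicate wells; experiment repeated at least twice.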
# [2] = system: Enterococcus faecalis; experiment: Antibacterial activity against Enterococcus faecalis ATCC 29212 after 16 to 20 hrs by broth microdilution method; assay type: functional; how it was run: as §1
# [3] = system: Escherichia coli; experiment: Antibacterial activity against Escherichia coli ATCC 25922 after 16 to 20 hrs by broth microdilution method; assay type: functional; how it was run: as §1
# [4] = system: Salmonella enterica; experiment: Antibacterial activity against Salmonella enterica ATCC 13076 after 16 to 20 hrs by broth microdilution method; assay type: functional; how it was run: as §1
# [5] = Hemolytic activity in sheep RBC after 1 hr; assay type: ADME, cell-based, Ovis aries, Erythrocyte; conditions: sheep red blood cells (erythrocytes)
# How it was run: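 Sheep red blood cells (150 µL suspension) mixed with 50 µL of compound dilutions (5120-10 µg/mL), 1 h at 37 °C, then centrifuged. Supernatant read at 540 nm. Percent hemolysis calculated relative to RBC-only control (0%) and 0.1% Triton X-100 (100%).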
# [6] = system: Staphylococcus aureus; experiment: Induction of cytoplasmic membrane depolarization in Staphylococcus aureus ATCC 29213 at 10 to 20 ug/ml measured every 2 mins for 12 mins by DiSC35 dye-based fluorescence assay; assay type: functional, organism-based
# How it was run: (§2)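 Mid-log cells (~10⁸ CFU/mL) were suspended in PBS (S. aureus) or HEPES/glucose/KCl with EDTA (E. coli). They were preloaded with DiSC3(5) for 30 min (S. aureus) or 40 min (E. coli), and baseline fluorescence was read for 8 min. Compound was added to 20 µg/mL final, and fluorescence (ex 622/em 670 nm) was read every 2 min for 12 min. Water served as control.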
# [7] = system: Escherichia coli; experiment: Induction of cytoplasmic membrane depolarization in Escherichia coli ATCC 25922 at 10 to 20 ug/ml measured every 2 mins for 12 mins by DiSC35 dye-based fluorescence assay; assay type: functional, organism-based; how it was run: as §2
# [8] = system: Staphylococcus aureus; experiment: Induction of inner membrane permeabilization in Staphylococcus aureus ATCC 29213 at 10 to 20 ug/ml measured every 2 mins for 12 mins by propidium iodide staining-based fluorescence assay; assay type: functional, organism-based
# How it was run: (§3)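 Mid-log cells (~10⁸ CFU/mL) were suspended in PBS (S. aureus) or HEPES/glucose/KCl (E. coli). They were preincubated with propidium iodide for 30 min (S. aureus) or 40 min (E. coli), and baseline fluorescence was read for 8 min. Compound was added to 20 µg/mL final, and fluorescence (ex 535/em 617 nm) was read every 2 min for 12 min.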
# [9] = system: Escherichia coli; experiment: Induction of inner membrane permeabilization in Escherichia coli ATCC 25922 at 10 to 20 ug/ml measured every 2 mins for 12 mins by propidium iodide staining-based fluorescence assay; assay type: functional, organism-based; how it was run: as §3
structure (smiles),measurement,setting,value
CCCCCCCCCCCCCC[N+](C)(C)CC(=O)Nc1ccc(C(=O)/C=C/c2ccccc2F)cc1.[Cl-],MIC,[1],8 µg/mL
same,MIC,[2],> 128 µg/mL
same,MIC,[3],> 128 µg/mL
same,MIC,[4],> 128 µg/mL
same,HC50 at 1 h,[5],192 µg/mL
CCCCCCCC[N+](C)(C)CC(=O)Nc1ccc(C(=O)/C=C/c2cccc(F)c2F)cc1.[Cl-],MIC,[1],0.5 µg/mL
same,MIC,[2],2 µg/mL
same,MIC,[3],2 µg/mL
same,MIC,[4],8 µg/mL
same,HC50 at 1 h,[5],56 µg/mL
same,Activity,[6],Active
same,Activity,[7],Active
same,Activity,[8],Active
same,Activity,[9],Active
CCCCCCCC[N+](C)(C)CC(=O)Nc1ccc(C(=O)/C=C/c2ccc(C(C)(C)C)cc2)cc1.[Cl-],MIC,[1],2 µg/mL
same,MIC,[2],4 µg/mL
same,MIC,[3],16 µg/mL
same,MIC,[4],16 µg/mL
same,HC50 at 1 h,[5],284 µg/mL
CCCCCCCC[N+](C)(C)CC(=O)Nc1ccc(C(=O)/C=C/c2cccc(Br)n2)cc1.[Cl-],MIC,[1],4 µg/mL
same,MIC,[2],8 µg/mL
same,MIC,[3],16 µg/mL
same,MIC,[4],32 µg/mL
same,HC50 at 1 h,[5],363 µg/mL
CCCCCCCC[N+](C)(C)CC(=O)Nc1ccc(C(=O)/C=C/c2cccnc2)cc1.[Cl-],MIC,[1],4 µg/mL
same,MIC,[2],8 µg/mL
same,MIC,[3],16 µg/mL
same,MIC,[4],32 µg/mL
same,HC50 at 1 h,[5],127 µg/mL
CCCCCCCC[N+](C)(C)CC(=O)Nc1ccc(C(=O)/C=C/c2ncccc2F)cc1.[Cl-],MIC,[1],2 µg/mL
same,MIC,[2],8 µg/mL
same,MIC,[3],8 µg/mL
same,MIC,[4],16 µg/mL
same,HC50 at 1 h,[5],83 µg/mL
CCCC[N+](C)(C)CC(=O)Nc1ccc(C(=O)/C=C/c2ccccc2F)cc1.[Cl-],MIC,[1],16 µg/mL
same,MIC,[2],16 µg/mL
same,MIC,[3],64 µg/mL
same,MIC,[4],128 µg/mL
same,HC50 at 1 h,[5],262 µg/mL
CCCCCCCCCCCCCCCCCC[N+](C)(C)CC(=O)Nc1ccc(C(=O)/C=C/c2ccccc2F)cc1.[Cl-],MIC,[1],> 128 µg/mL
same,MIC,[2],> 128 µg/mL
same,MIC,[3],> 128 µg/mL
same,MIC,[4],> 128 µg/mL
same,HC50 at 1 h,[5],444 µg/mL
CCCC[N+](C)(C)CC(=O)Nc1ccc(C(=O)/C=C/c2ccncc2)cc1.[Cl-],MIC,[1],128 µg/mL
same,MIC,[2],128 µg/mL
same,MIC,[3],> 128 µg/mL
same,MIC,[4],> 128 µg/mL
same,HC50 at 1 h,[5],> 500 µg/mL
